In the library only some 1% were active in any assay of this set; here they are far more common.
L929 necroptosis = inhibitors of zVAD-triggered necroptosis, primary screen, L929 cells | L929 zVAD necroptosis rescue, ATP luminescence, 24 h; with zVAD 60 µM | 220,000 tested, 0.38% active | viability rescue, % at 10 µM;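 active means activation, scaled between plate controls, above about 75%, limit read from the data; inactive means activation under that limit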;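 further: 0% = zVAD with DMSO and 100% = DMSO alone without zVAD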
Rad51 HR inh = human RAD51 strand exchange inhibitors, primary screen, biochemical, fluorescence | hRad51 DNA strand exchange, fluorescence dequenching | inhibition, % at 10 µM | AID 1385, 2008 | 200,000 tested, 0.085% active;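 active means inhibition above 40% at the single screening dose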;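 further: 0% = DMSO control wells and 100% = blanks with heterologous ssDNA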
Target sequence (Q06609 whole entry, looked up): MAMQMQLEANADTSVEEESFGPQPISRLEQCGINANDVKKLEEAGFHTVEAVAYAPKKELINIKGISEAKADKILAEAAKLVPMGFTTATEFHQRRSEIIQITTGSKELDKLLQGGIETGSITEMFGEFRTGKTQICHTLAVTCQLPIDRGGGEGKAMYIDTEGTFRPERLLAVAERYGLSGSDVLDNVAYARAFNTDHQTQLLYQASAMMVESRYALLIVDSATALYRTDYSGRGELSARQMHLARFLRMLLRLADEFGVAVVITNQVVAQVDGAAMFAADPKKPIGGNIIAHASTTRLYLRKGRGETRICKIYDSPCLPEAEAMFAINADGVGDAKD
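Material: hRad51 filaments on single-stranded DNA; Reagent: Donor/quencher-labelled 47-bp dsDNA substrate; Compound: 10 µM final, single point; Schedule: 37 °C 15-min filament assembly, 30-min compound preincubation, 15-min exchange; Technique: FRET fluorescence, excitation 485 nm, emission 520 nm; Benchmarks: control wells and blank wells on each plate.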
Efa HMGR inh = inhibitors of E. faecalis class II HMGR, primary screen, biochemical, Enterococcus faecalis. purified E. faecalis HMGR, NADPH absorbance 340 nm kinetic. inhibition, % at 10 µM. 190,000 tested, 0.41% active;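 active means inhibition above a set limit, the median over all tested compounds plus 3 SD, cut at about 9.5% in these data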;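 further: enzyme runs in reverse so mevalonate oxidation gives rising NADPH absorbance; 0% = complete reaction with DMSO and 100% = background rate lacking mevalonate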
TNF death inh = inhibitors of TNF-alpha triggered necroptosis, primary screen, cell-based, Jurkat FADD-/-, single concentration; Jurkat FADD-/- TNF necroptosis rescue, ATP luminescence, 24 h; 0 = TNF only, 100 = no-TNF cells; activation (protection from cell death), % at 10 µM; 220,000 tested, 0.068% active;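 active means activation, meaning protection from cell death, of at least 50% relative to plate controls; inactive means activation below 50%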;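 further: necroptosis triggered by 40 ng/mL TNF-alpha added together with compound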
PERK inhibitor = block of dimerizer-induced PERK translation repression, primary screen, PERK inhibitor project, CHO PERK-DD cells, SEAP luminescence, HTS; Eukaryotic translation initiation factor 2-alpha kinase 3 (Homo sapiens), Q9NZJ5; CHO PERK-DD fusion, SEAP luminescence translation reporter; inhibition, % at 5.6 µM; 220,000 tested, 0.17% active; AID 1416, 2008;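 active means inhibition above the mean inhibition of all tested compounds plus 3 SD, set separately per screening campaign, cut at about 2.9% in these data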;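 further: PERK kinase domain activated by AP20187 dimerizer at 100 nM; 0% = DMSO with dimerizer and 100% = rapamycin at 8.4 µM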
zVAD death conf = inhibitors of zVAD-triggered necroptosis in L929, confirmation, L929 cells, duplicate runs; shares compounds with L929 necroptosis; L929 zVAD-induced necroptosis rescue, ATP luminescence, 24 h; activation (protection from necroptosis), % at 10 µM; 760 tested, 16% active;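 active means mean protection from necroptosis of at least 50% over duplicate tests; inactive means mean protection below 50%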;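 further: 0% = cells with zVAD alone and 100% = vehicle cells without zVAD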
Starred values were filed as active, the others as inactive; / = not tested or not shown.

SMILES	L929 necroptosis	Rad51 HR inh	Efa HMGR inh	TNF death inh	PERK inhibitor	zVAD death conf
Cc1ccc(C(=O)Nc2cccc(C(F)(F)F)c2)cc1Nc1ccccn1	79.2*	9.3	/	2.9	/	65.1*
CCN1CCN(CC(=O)Nc2nc3ccc(OC)cc3s2)CC1	83.7*	/	-0.1	2.4	-0.6	22.0
O=C(NC(=S)NCc1nc2ccccc2[nH]1)c1ccc(F)cc1	84.2*	10.3	-1.4	18.3	0.1	17.0
O=C(O)C(Cc1ccccc1)N1C(=O)CCC1=O (centres undefined)	1.7	1.3	6.5	-0.2	-0.4	/
COC(=O)c1ccc(OCC(=O)c2ccccc2)cc1	-0.4	-2.6	-4.8	-0.4	-1.0	/
O=S(=O)(c1ccc(-c2csc(-c3cccnc3)n2)cc1)N1CCOCC1	84.5*	13.1	-3.0	12.3	1.1	6.3
Nc1nonc1-n1nnc(C(=O)N/N=C/c2ccc(Br)cc2)c1CSC1=NCCS1	77.8*	4.5	-2.3	-6.8	0.6	2.3
Cc1cccc(CSc2nnc3c(n2)[nH]c2ccccc23)c1	-0.5	10.7	/	-3.1	0.8	/
O=C(O)c1ccc(-c2ccc(Cl)cc2Cl)o1	-0.3	-35.1	4.4	-0.2	0.1	/
CCN(CC)c1ccc(N/C(N)=N/c2nc(C(F)(F)F)cc(=O)[nH]2)cc1	91.2*	2.1	-3.8	-1.9	0.6	0.3
O=C(c1ccc(F)cc1)N1CCN(C2CCC(c3ccccc3)CC2)CC1 (centres undefined)	3.6	-3.8	-2.1	0.6	0.0	/
COc1cccc(/C=C/C(=O)c2cccc([N+](=O)[O-])c2)c1	-0.8	-35.2	-2.3	-0.5	1.9	/
Cc1cc(N2CCOCC2)ccc1/C=C\[N+](=O)[O-]	0.8	-16.7	2.4	-5.1	0.4	/
O=C(OCn1ncc(Br)c(Br)c1=O)c1ccccc1Cl	44.2	-10.9	-1.3	-14.3	-1.9	/
O=C(CSc1ncn[nH]1)Nc1ccc(OCc2ccccc2)cc1	1.0	-6.4	-4.7	2.2	1.0	/
O=C1COc2ccc(C(=O)COc3ccc([N+](=O)[O-])cc3)cc2N1	0.4	-1.1	/	-0.7	0.1	/
FC(F)(F)c1cc(C(F)(F)F)c2ccc(Oc3ccccc3)nc2n1	0.1	-5.6	-5.9	-3.1	-0.1	/
COc1cc(/C=N/Nc2ccc(C(F)(F)F)cn2)cc(OC)c1O	80.7*	-10.9	-6.0	36.1	0.3	74.9*
CCC(=O)n1nc(-c2cccnc2)nc1NCc1cccs1	72.6	-5.0	-5.6	1.0	-0.1	/
Cc1cnc(NC(=O)c2ccco2)s1	83.0*	-6.2	-1.4	-0.2	1.7	9.6
COCCn1c(=NC(=O)/C=C/c2ccccc2)sc2cc(NC(C)=O)ccc21	80.5*	2.5	-4.8	-4.1	0.2	7.4
CC(=O)Nc1ccccc1P(=O)(c1ccccc1)c1ccccc1OC(C)=O (centres undefined)	2.9	-14.6	/	0.5	0.7	/
CCOc1ccccc1NC(=O)CSc1nnnn1-c1ccc(C(=O)OC)cc1	77.5*	4.0	-8.4	-2.7	-0.3	0.4
COc1ccc(/C=C/C(=O)c2ccc[nH]2)cc1OC	88.8*	0.1	-3.8	19.9	2.4	41.7
C(=N\Nc1nc2ccccc2[nH]1)/c1c[nH]c2ccccc12	80.5*	/	-2.5	34.4	-0.5	34.6
SMILES	L929 necroptosis	Rad51 HR inh	Efa HMGR inh	TNF death inh	PERK inhibitor	zVAD death conf
Cc1ccc(/C=N/Nc2nc3ccccc3[nH]2)s1	76.0*	-8.4	-7.0	10.8	-0.3	4.9
O=C(c1cccc([N+](=O)[O-])c1)n1nc(-c2ccccc2)nc1NCc1ccccc1	80.3*	0.2	-6.6	4.1	-0.8	3.1
CCS(=O)(=O)Nc1cccc(C2=NN(S(=O)(=O)c3ccc(C)cc3)C(c3ccco3)C2)c1 (centres undefined)	-0.3	32.2	-8.1	2.1	0.3	/
O=C(Nc1ccc(N2CCOCC2)cc1)c1cc2c(s1)CCCCC2	75.3*	1.7	-9.0	2.7	0.1	4.6
CCCC(=O)n1nc(-c2cccnc2)nc1NCc1ccccc1	79.1*	5.8	-7.6	2.1	0.6	1.2
CCCCOCCCNC(=O)c1ccc(OC)cc1	-1.1	1.6	-2.4	0.3	-0.2	/
S=c1[nH]ncn1NCc1ccc(Cl)cc1Cl	87.4*	/	-7.1	1.3	0.3	33.5
Cc1[nH]n(-c2ccccc2)c(=O)c1/C=N/NC(=O)C(C)C	1.1	-6.2	1.9	-0.6	0.4	/
COc1ccccc1NC(=O)c1ccc(-c2nn(C)c(=O)c3ccccc23)cc1	78.2*	-2.5	-6.7	0.2	-1.4	-0.2
COc1ccc(C(=O)COc2ccc(F)cc2)c(O)c1C	-0.2	-7.6	-1.2	-0.4	0.2	/
Cc1ccc(NC(=O)c2ccc(N3CCOCC3)c([N+](=O)[O-])c2)cc1S(=O)(=O)N1CCOCC1	76.8*	2.4	-2.1	-4.1	-0.3	35.0
CCCCCc1n[nH]c2c1CCCC2	0.7	-1.7	/	1.9	0.1	/
CC1(C)CC(=O)C=C(Nc2cc(-c3ccccc3)[nH]n2)C1	90.8*	-2.5	-5.5	12.3	-0.5	24.0
CCN1CCCc2cc(CN(CCN3CCOCC3)C(=S)Nc3ccccc3OC)ccc21	-0.3	-6.2	1.2	0.8	-0.1	/
Oc1ccc(/C=N/Nc2ccc(C(F)(F)F)cn2)cc1	83.1*	5.2	-3.9	38.2	-0.1	63.5*
CN(C)/C=C/C(=O)c1ccc(-n2cccc2)cc1	77.1*	-28.5	-3.0	-0.5	0.0	2.9
CCCCc1n[nH]c(=S)n1Cc1ccc(Cl)cc1	-0.8	5.9	0.5	-0.1	0.6	/
COC1=NS(=O)(=O)c2ccccc21	0.1	13.2	-3.2	0.9	0.5	/
C=CCOC(=O)C1=C[C@@H](c2csc3ccccc23)[C@H](CCCO)[C@@H](OCC)O1	/	-3.1	/	/	/	/
CC(=O)Nc1ccc(NC(=O)Nc2ccc(C)c(C)c2)cc1	79.5*	-10.7	-1.2	-2.6	0.1	1.2
Cc1ccc2c(c1)C1CN(C)CCC1N2C(=O)Nc1ccc(Cl)cc1 (centres undefined)	81.9*	5.6	1.0	10.5	-0.9	7.7
O=C1CN2C(=Nc3ccc(Cl)cc3C2c2ccccc2)CN1 (centres undefined)	2.6	2.4	-4.3	2.2	0.2	/
Cc1cn(-c2cc(C(=O)Nc3ccc(C)c(NC(=O)C(=O)c4c[nH]c5ccccc45)c3)cc(C(F)(F)F)c2)cn1	77.4*	2.8	/	-10.1	/	70.8*
CCOC(=O)c1ccc(N=Nc2c(C)c(C#N)c(O)[nH]c2=O)cc1	0.0	-13.2	0.7	-3.0	0.1	/
CC(C)(C)/C(O)=C/c1nc2ccccc2oc1=O	87.7*	23.9	-2.2	9.6	1.1	8.4
